Data set [1] in a line: melting temperature; fluorescence melt of hairpins on a sequencing array, two-state fit, raised by 9.35 °C to match UV melts. As to conditions: sodium 0.088 M. A digest of the protocol: (§1)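 Two-state fits, bootstrapped, provided melting temperature and folding enthalpy from Cy3 fluorescence normalised to pre-quench Cy3 and to control constructs. Library hairpins with annealed Cy3 and quencher oligos were imaged on a sequenced MiSeq flow cell in 50 mM Na-HEPES pH 8.0, 25 mM NaCl, at 2.5 °C intervals up to 60 °C. Four replicates were combined with inverse-variance weighting. A 9.35 °C upward shift was applied to fitted temperatures to match UV melts.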

The nature of data set [2]: folding enthalpy; higher = less favourable; fluorescence melt of hairpins on a sequencing array, two-state fit. The conditions noted are these: sodium 0.088 M. A digest of the protocol: as §1

Regarding CGGTAGCGGAAACGCCCG (((..(((....)))))), the Tm in data set [1] was 48.7 °C. Further, the folding enthalpy in data set [2] was -23.4 kcal/mol.

With CGGTCGCGGAAACGCCCG (((..(((....)))))), the Tm in data set [1] came out at 47.1 °C. Besides, the folding enthalpy in data set [2] was -20.9 kcal/mol.

Take CGGTCGGAAACGAACCG ((((((....))).))): the Tm in data set [1] worked out at 51.6 °C. Further, the folding enthalpy in data set [2] is -33.3 kcal/mol.

In the case of CGGTCGGAAACGAATCCG ((((((....)))..))), in data set [1], the Tm is 37 °C. Further, the folding enthalpy in data set [2] is -25.8 kcal/mol.

In the case of CGGTCGGAAACGACCCG ((((((....))).))), in data set [1], the Tm turned out to be 51.5 °C. In addition, the folding enthalpy in data set [2] was -10 kcal/mol.

Take CGGTCGGAAACGAGCCCG ((((((....)))..))): the Tm in data set [1] is 37.5 °C. Besides, in data set [2], the folding enthalpy is -14 kcal/mol.

Turning to CGGTGCCGGAAACGGCCG (((..(((....)))))), in data set [1], the Tm worked out at 47.5 °C. For the same sequence, in data set [2], the folding enthalpy is -9.28 kcal/mol.

Regarding CGGTTCGGAAACGACCCG (((.(((....))).))), in data set [1], the Tm was 50 °C. Also, in data set [2], the folding enthalpy is -33 kcal/mol.

Turning to CGGTTCGGAAACGACCG (((.(((....)))))), the Tm in data set [1] amounted to 50.6 °C. In addition, in data set [2], the folding enthalpy is -35.6 kcal/mol.

In the case of CGTAAGCGGAAACGCACG (((..(((....)))))), the Tm in data set [1] was 41.8 °C. Also, the folding enthalpy in data set [2] is -22.6 kcal/mol.

As to CGTACCCGGAAACGGACG (((..(((....)))))), the Tm in data set [1] was determined as 31.8 °C. The folding enthalpy in data set [2] is -12.3 kcal/mol.

As to CGTACGGAAACGTCACG ((((((....))).))), the Tm in data set [1] stood at 38.4 °C. The folding enthalpy in data set [2] is -22.6 kcal/mol.

As for CGTACGGAAACGTGTACG ((((((....)))..))), in data set [1], the Tm was found to be 41.5 °C. In addition, in data set [2], the folding enthalpy is -25.2 kcal/mol.

Take CGTACGGAAACGTTCACG ((((((....)))..))): the Tm in data set [1] was 39 °C. Moreover, in data set [2], the folding enthalpy is -18.6 kcal/mol.

Take CGTATCGGAAACGAAACG (((.(((....))).))): the Tm in data set [1] turned out to be 42.5 °C. In data set [2], the folding enthalpy was -37.5 kcal/mol.

Consider CGTCACGGAAACGTAACG (((.(((....))).))), for which the Tm in data set [1] came to 41.6 °C. In addition, the folding enthalpy in data set [2] was -43.1 kcal/mol.

Turning to CGTCACGGAAACGTCACG (((.(((....))).))), the Tm in data set [1] is 39.3 °C. For the same sequence, the folding enthalpy in data set [2] was -19.8 kcal/mol.

Turning to CGTCAGCGGAAACGCACG (((..(((....)))))), in data set [1], the Tm is 40.6 °C. Besides, the folding enthalpy in data set [2] is -15.4 kcal/mol.

Take CGTCCCGGAAACGGACG (((.(((....)))))): in data set [1], the Tm amounted to 53.2 °C. Also, the folding enthalpy in data set [2] was -27.7 kcal/mol.

For CGTCCGGAAACGGAAACG ((((((....)))..))), the Tm in data set [1] amounted to 40.5 °C. Moreover, the folding enthalpy in data set [2] is -20.9 kcal/mol.

Consider CGTCCGGAAACGGAACG ((((((....))).))), for which the Tm in data set [1] stood at 49.9 °C. For the same sequence, the folding enthalpy in data set [2] was -24.9 kcal/mol.

With CGTCCGGAAACGGACACG ((((((....)))..))), the Tm in data set [1] was 42.9 °C. Further, in data set [2], the folding enthalpy is -8.11 kcal/mol.

CGTCCGGAAACGGCCACG ((((((....)))..))): the Tm in data set [1] was 33.1 °C. The folding enthalpy in data set [2] was -13 kcal/mol.

For CGTCCGGAAACGGCTACG ((((((....)))..))), the Tm in data set [1] was determined as 34 °C. The folding enthalpy in data set [2] is -12.6 kcal/mol.

As to CGTCCGGAAACGGTACG ((((((....))).))), the Tm in data set [1] stood at 48.1 °C. For the same sequence, the folding enthalpy in data set [2] was -25.7 kcal/mol.

CGTCCGGAAACGGTCACG ((((((....)))..))): the Tm in data set [1] came out at 35.2 °C. Also, in data set [2], the folding enthalpy is -13.9 kcal/mol.

Take CGTCGGCGGAAACGCACG (((..(((....)))))): the Tm in data set [1] turned out to be 46.1 °C. Besides, in data set [2], the folding enthalpy is -18.3 kcal/mol.

CGTCTCCGGAAACGGACG (((..(((....)))))): the Tm in data set [1] is 37.8 °C. Further, the folding enthalpy in data set [2] is -14.7 kcal/mol.

Consider CGTCTCGGAAACGAACG (((.(((....)))))), for which, in data set [1], the Tm is 36.1 °C. For the same sequence, in data set [2], the folding enthalpy is -23.4 kcal/mol.

Take CGTCTCGGAAACGACACG (((.(((....))).))): the Tm in data set [1] is 35.5 °C. Besides, in data set [2], the folding enthalpy is -31.2 kcal/mol.

For the origin of these results see the array DNA melting data of Ke et al. (doi:10.1101/2024.01.08.574731).
